S100A4 inh HTS – S100A4-myosin IIA interaction inhibition | hit rate 0.14% among 360,000 | inhibition, % at 10.7 µM | S100A4/TAMRA-MyoIIA peptide fluorescence polarization | P26447 | AID 652163;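 active = mean inhibition of at least 70% across replicates, with every replicate also reaching that level; inconclusive = mean inhibition reaches 70% but some replicates fall short; inactive = mean inhibition below 70%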
Target sequence (P26447 whole entry, looked up): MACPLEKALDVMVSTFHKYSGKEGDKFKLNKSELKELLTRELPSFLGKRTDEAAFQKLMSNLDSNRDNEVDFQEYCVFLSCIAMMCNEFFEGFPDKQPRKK
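incubation = readout 5 min after mixing, signal stable up to 60 min | system = S100A4 monomer protein | buffer or medium = HEPES pH 7.2 with CaCl2, KCl, NaCl, DTT, Triton | benchmarks = neutral control DMSO, positive control TFP | also added = fluorescent myosin IIA peptide, 5 nM | compound dosing = one concentration per compound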
SIRT5 inh – sirtuin-5 (human) deacylase inhibition; Q9NXA8; Purified SirT5, succinyl-peptide AMC, trypsin-coupled fluorescence; inhibition, % at 15 µM; hit rate 1.1% among 330,000; in the data active = inhibition above about 15%; inconclusive = no clear call, values can overlap the other calls
Target sequence (Q9NXA8 whole entry, looked up): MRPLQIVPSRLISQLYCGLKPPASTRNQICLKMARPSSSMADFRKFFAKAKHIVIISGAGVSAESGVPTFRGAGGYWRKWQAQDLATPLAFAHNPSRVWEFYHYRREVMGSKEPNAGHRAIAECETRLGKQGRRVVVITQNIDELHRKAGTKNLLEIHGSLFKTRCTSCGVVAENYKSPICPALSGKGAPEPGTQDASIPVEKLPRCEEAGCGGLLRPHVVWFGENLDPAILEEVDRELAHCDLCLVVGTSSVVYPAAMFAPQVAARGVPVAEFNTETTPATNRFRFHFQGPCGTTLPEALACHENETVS
PGC1a acetyl inh – PGC1a acetylation modulation, inhibitor mode. inhibition, % at 15.6 µM. U2OS PGC1a acetylation, AlphaScreen anti-acetyl-lysine; with virally co-expressed GCN5 acetyltransferase. AID 651687. hit rate 0.17% among 350,000;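 active = every replicate shows inhibition of at least 40%; inconclusive = mean inhibition at least 40% but some replicate below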;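 note: 0% = neutral control wells and 100% = positive control wells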
DENV2 CPE rescue – protects cells from dengue virus 2 cytopathic effect | DENV2-infected cells, cytopathic effect rescue, plate reader | CPE inhibition, % at 9.99 µM | hit rate 1.7% among 350,000; in the data active = CPE inhibition above about 20%, passing the limit was not always enough; inconclusive = no clear call, values can overlap the other calls; tested in BHK-21 cells;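 note: 0% = median of neutral control wells and 100% = median of positive control wells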
Statin myotox sup – protects C2C12 myotubes from simvastatin toxicity; rescue of ATP level, % at 7.49 µM; hit rate 0.78% among 330,000; ATP luminescence, 48 h; scaled: DMSO 0, geranylgeraniol control 100;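 active = mean ATP rescue above about 67%, or every replicate alone reaching that limit, limit read from the data, passing the limit was not always enough; inconclusive = no clear call, values can overlap the other calls; inactive = mean under the limit and some replicate under it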;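 note: myotubes were challenged with 10 µM simvastatin during compound exposure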
Starred values were filed as active, the others as inactive. In the library only some 2.9% were active in any assay of this set; here they are far more common.

Results for CN1c2ccc(Br)cc2[C@H]2[C@H](CCN2S(=O)(=O)c2ccccc2F)[C@@H]1CO ?
S100A4 inh HTS: -12; SIRT5 inh: 5; PGC1a acetyl inh: -4; DENV2 CPE rescue: 40*; Statin myotox sup: -11

How did O=C(NC1CCCC1)N1CCCCN2[C@H](CO)[C@@H](c3ccc(-c4cncnc4)cc3)[C@H]2C1 do in these assays?
S100A4 inh HTS: 7; SIRT5 inh: 5; PGC1a acetyl inh: 2; DENV2 CPE rescue: -4

What do the screens show for `C[C@H](CO)N1C[C@H](C)[C@@H](CN(C)Cc2ccc(C(F)(F)F)cc2)Oc2c(NC(=O)C3CCCCC3)cccc2C1=O`?
S100A4 inh HTS: -1; SIRT5 inh: 17*; PGC1a acetyl inh: -27; DENV2 CPE rescue: -1; Statin myotox sup: 35

How did COc1ccc(C#Cc2c(-c3ccccc3)n(-c3ccccc3)c3ccc(CO)cc23)cc1 do in these assays?
S100A4 inh HTS: -2; PGC1a acetyl inh: -71; DENV2 CPE rescue: 2; Statin myotox sup: 89*

How did COc1ccc(CN(C)C[C@H]2Oc3ccc(NC(=O)Cn4cnnn4)cc3CC(=O)N([C@H](C)CO)C[C@@H]2C)cc1 do in these assays?
S100A4 inh HTS: -4; SIRT5 inh: 2; PGC1a acetyl inh: -2; DENV2 CPE rescue: 10; Statin myotox sup: 35

What do the screens show for `C[C@H](CO)N1C[C@H](C)[C@H](CN(C)C(=O)c2ccccc2F)Oc2cc(C#CCN(C)C)ccc2S1(=O)=O`?
S100A4 inh HTS: -4; SIRT5 inh: -4; PGC1a acetyl inh: -10; DENV2 CPE rescue: 16; Statin myotox sup: 3

How did COc1ccc(-c2sc3ccccc3c2/C=C/c2ccncc2)cc1 do in these assays?
S100A4 inh HTS: 7; SIRT5 inh: 3; PGC1a acetyl inh: 6; DENV2 CPE rescue: 20*; Statin myotox sup: -4

Results for O=C(Nc1ccccc1N1CCOCC1)C1=NN(c2ccccc2)C(=O)CC1 ?
S100A4 inh HTS: -3; SIRT5 inh: 2; DENV2 CPE rescue: 69*; Statin myotox sup: -4

How did COc1cccc(-c2csc(N3CCN(C(=O)Nc4ccc(F)cc4)CC3)n2)c1 do in these assays?
PGC1a acetyl inh: 4; Statin myotox sup: 8

What do the screens show for `CC(C)OC(=O)N(C)C[C@H]1OCc2cn(nn2)CCCC(=O)N([C@@H](C)CO)C[C@H]1C`?
S100A4 inh HTS: 14; SIRT5 inh: 2; PGC1a acetyl inh: 4; DENV2 CPE rescue: 3; Statin myotox sup: -7

Results for O=C(OCC(=O)N1CCOCC1)c1cc(=O)[nH]c2ccccc12 ?
S100A4 inh HTS: -3; SIRT5 inh: -4; PGC1a acetyl inh: 4; DENV2 CPE rescue: 28*; Statin myotox sup: -1

How did C[C@@H]1CN([C@@H](C)CO)C(=O)c2cccc(NC(=O)c3nc4ccccc4s3)c2O[C@H]1CN(C)Cc1ccc(C(F)(F)F)cc1 do in these assays?
S100A4 inh HTS: -34; SIRT5 inh: 22*; PGC1a acetyl inh: 13; DENV2 CPE rescue: -3; Statin myotox sup: -31

How did COc1cc(N2CCC(O)CC2)ccc1Nc1cc(Nc2ccccc2S(=O)(=O)C(C)C)c2cc[nH]c2n1 do in these assays?
S100A4 inh HTS: -5; SIRT5 inh: 0; DENV2 CPE rescue: 2

What do the screens show for `C[C@@H]1CN([C@H](C)CO)C(=O)c2cccc(NC(=O)C3CCOCC3)c2O[C@@H]1CN(C)Cc1ccc(C(=O)O)cc1`?
S100A4 inh HTS: -6; SIRT5 inh: -3; PGC1a acetyl inh: -2; DENV2 CPE rescue: -2; Statin myotox sup: 7

How did O=C(Nc1ccc(Cl)c(Cl)c1)N[C@@H]1CC[C@@H](CCNC(=O)c2ccc(F)cc2)O[C@H]1CO do in these assays?
S100A4 inh HTS: -18; SIRT5 inh: -2; PGC1a acetyl inh: 10; DENV2 CPE rescue: 8; Statin myotox sup: -17

Results for O=C(Nc1ccccc1)N1C[C@@H]2[C@H](c3ccccc31)[C@@H](CO)N2Cc1ccccc1Cl ?
S100A4 inh HTS: -12; SIRT5 inh: 2; PGC1a acetyl inh: -4; DENV2 CPE rescue: 37*; Statin myotox sup: -12

How did O=c1c2c3c(sc2nc(NCCOCCO)n1Cc1ccco1)CCCCC3 do in these assays?
S100A4 inh HTS: -6; SIRT5 inh: -3; PGC1a acetyl inh: -7; DENV2 CPE rescue: -1; Statin myotox sup: 4

Results for Cc1noc(C)c1NC(=O)N(C)C[C@@H]1Oc2ccc(NC(=O)NC(C)C)cc2C(=O)N([C@@H](C)CO)C[C@H]1C ?
S100A4 inh HTS: -25; SIRT5 inh: -2; PGC1a acetyl inh: 1; DENV2 CPE rescue: 45*; Statin myotox sup: -26

What do the screens show for `O=C(C1CCOCC1)N1CC(=O)N2[C@@H](CO)[C@H](c3ccc(C#CC4CCCC4)cc3)[C@@H]2C1`?
S100A4 inh HTS: -18; SIRT5 inh: 2; PGC1a acetyl inh: -7; DENV2 CPE rescue: 52*

Results for CN(C)CC#Cc1ccc([C@@H]2[C@@H](CO)N3C(=O)CN(C(=O)Cc4ccccc4)C[C@@H]23)cc1 ?
S100A4 inh HTS: 29; SIRT5 inh: 2; PGC1a acetyl inh: -12; DENV2 CPE rescue: -2

What do the screens show for `CCS(=O)(=O)NCC[C@@H]1CC[C@@H](NC(=O)C2CC2)[C@@H](CO)O1`?
S100A4 inh HTS: 5; SIRT5 inh: -5; PGC1a acetyl inh: 6; DENV2 CPE rescue: 46*

Results for CN1c2ccc(Br)cc2[C@@H]2[C@@H](CCN2S(=O)(=O)c2ccccc2F)[C@H]1CO ?
S100A4 inh HTS: 20; SIRT5 inh: 5; PGC1a acetyl inh: -4; DENV2 CPE rescue: -6; Statin myotox sup: -7

How did CCN(C)C1CN(Cc2cn(Cc3ccccc3)nn2)S(=O)(=O)C1 (centres undefined) do in these assays?
S100A4 inh HTS: -1; SIRT5 inh: -1; DENV2 CPE rescue: 21*

Results for C[C@H]1CN([C@@H](C)CO)C(=O)c2cccc(N(C)C)c2O[C@H]1CN(C)C(=O)Nc1ccc2c(c1)OCO2 ?
S100A4 inh HTS: -2; SIRT5 inh: 0; PGC1a acetyl inh: 8; DENV2 CPE rescue: 10; Statin myotox sup: 7

Results for Cc1ccc(S(=O)(=O)NCC[C@H]2CC[C@@H](NC(=O)CC3CC3)[C@@H](CO)O2)cc1 ?
S100A4 inh HTS: -3; SIRT5 inh: -1; PGC1a acetyl inh: -1; DENV2 CPE rescue: 2; Statin myotox sup: 1

Results for C[C@@H]1CN([C@@H](C)CO)C(=O)Cc2cc(NC(=O)Nc3cccc4ccccc34)ccc2O[C@@H]1CN(C)Cc1ccccc1 ?
S100A4 inh HTS: 3; SIRT5 inh: 1; DENV2 CPE rescue: -9; Statin myotox sup: 0

How did O=C(NC1CCN(Cc2ccccc2)CC1)c1ccc(CS(=O)c2ccccc2Cl)o1 (centres undefined) do in these assays?
S100A4 inh HTS: 35; PGC1a acetyl inh: 9; DENV2 CPE rescue: 70*; Statin myotox sup: 32

What do the screens show for `COc1cccc(CN2[C@H](CO)[C@@H](c3ccccc3)C23CN(C(=O)C2CCCC2)C3)c1`?
S100A4 inh HTS: -4; SIRT5 inh: -2; PGC1a acetyl inh: -10; DENV2 CPE rescue: 1

Source: PubChem
